Source: ChEMBL document CHEMBL4177758, “Rational Drug Design of Topically Administered Caspase 1 Inhibitors for the Treatment of Inflammatory Acne” (J Med Chem, 2018)
Converted amounts (≈) assume the structure as drawn. The source made the active and inactive calls. The calls are words filed in the database; no cut-off is given here.

Columns and labels:
Caspase-1 [1] = molecular target: T1, Caspase-1 (Homo sapiens, UniProt P29466); assay: Inhibition of human recombinant caspase-1 using AC-WEHD-AMC as substrate at Km after 20 mins by fluorescence assay
T1 sequence (P29466 whole entry): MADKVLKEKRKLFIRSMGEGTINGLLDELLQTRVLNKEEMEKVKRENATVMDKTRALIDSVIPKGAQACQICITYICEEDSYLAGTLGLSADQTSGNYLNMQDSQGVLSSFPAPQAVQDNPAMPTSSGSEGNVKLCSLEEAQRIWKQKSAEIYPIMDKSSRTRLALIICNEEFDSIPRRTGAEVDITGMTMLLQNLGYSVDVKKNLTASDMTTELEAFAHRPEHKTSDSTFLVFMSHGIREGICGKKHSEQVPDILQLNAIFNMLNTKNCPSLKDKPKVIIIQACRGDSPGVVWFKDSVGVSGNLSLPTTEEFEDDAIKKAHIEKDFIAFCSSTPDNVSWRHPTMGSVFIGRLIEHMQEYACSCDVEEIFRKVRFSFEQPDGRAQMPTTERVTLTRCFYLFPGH

Caspase-1 [2] = molecular target: T1, Caspase-1; assay: Inhibition of human recombinant caspase-1 using AC-WEHD-AMC as substrate at 20 times Km after 20 mins by fluorescence assay
Outline: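 Human recombinant caspase-1 in pH 7.4 HEPES buffer (100 mM NaCl, 0.1% CHAPS, 1 mM EDTA, 10% glycerol, 10 mM DTT) with Ac-WEHD-AMC at 200 μM final. Compounds tested at 10 000–0.04 nM in 1% DMSO. Enzyme level is set to convert under 20% of substrate in 20 min at room temperature. Free AMC read at ex 340/em 450 nm; IC50 from a four-parameter logistic fit.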

[3] = Lipophilicity, log D of the compound at pH 6.5 by chromatographic method; type: physicochemical; conditions: buffer
Outline: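 Chromatographic lipophilicity at pH 6.5, converted to ChromLogD = CHI × 0.0857 − 2.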

[4] = Chemical stability in 96% ethanol assessed as parent compound recovery at 23 degC after 3 months; type: physicochemical; conditions: read-out: Drug recovery
Outline: (§1)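 Compounds bearing the aspartyl aldehyde warhead are held in 96% ethanol at 23 °C and assayed as percent of parent compound recovered. Readings taken after 4 weeks are projected to 12 weeks with best-fit kinetic-order equations. Tautomers and potential stereoisomers are counted as parent.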

[5] = Intrinsic clearance in NHEK cells assessed per 10^6 cells; type: ADME, cell-based; conditions: human
[6] = Aqueous solubility of the compound in pH 7.4 buffered water after 24 hrs; type: physicochemical
Outline: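 Semi-thermodynamic protocol: a mixture made from a 10 mM DMSO stock is diluted into pH 7.4 buffered water and stirred 24 h before the concentration is measured.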

Caspase-1 [7] = molecular target: T1, Caspase-1; assay: Inhibition of caspase-1 in human THP1 cells assessed as decrease in LPS-induced IL-1beta secretion after overnight incubation by sandwich immunoassay; type: cell-based
[8] = Solubility of the compound in PG/EtOH solution; type: physicochemical
[9] = Intrinsic clearance in human epidermal keratinocyte S9 fraction assessed per mg of protein; type: ADME
[10] = Phototoxicity in NHEK assessed as decrease in cell viability after 24 hrs in presence of UV light by neutral red uptake assay; conditions: human
Outline: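 Keratinocyte neutral red uptake assay adapted from the OECD 432 3T3 NRU test. Cells are irradiated with a simulated daily UV dose of 6 J/cm², and viability is read after 24 h exposure to compound.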

[11] = Chemical stability in 96% ethanol assessed as parent compound recovery at 23 degC after 84 days; type: physicochemical; conditions: read-out: Drug recovery; outline: as §1
Caspase-1 (Homo sapiens) [12] = molecular target: T2, Caspase-1 (Homo sapiens) (UniProt P29466); assay: Reversible inhibition of human recombinant caspase-1 using AC-WEHD-AMC as substrate at 10 times IC50 preincubated for 1 hr followed by 100 fold dilution with substrate measured for 2 hrs by fluorescence assay
T2 sequence (whole entry): T1 sequence (P29466 whole entry)
Outline: (§2)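 Jump dilution using the caspase-1 assay reagents. A 100X enzyme solution is preincubated 1 h with inhibitor at its IC90 (1% DMSO), then diluted 100-fold into Ac-WEHD-AMC at Km. AMC formation is recorded continuously for 2 h. The progress-curve slope is normalized to the DMSO control: about 90% indicates reversible, about 10% pseudo-irreversible.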

Caspase-1 (Homo sapiens) [13] = molecular target: T2, Caspase-1 (Homo sapiens); assay: Pseudoirreversible inhibition of human recombinant caspase-1 using AC-WEHD-AMC as substrate at 10 times IC50 preincubated for 1 hr followed by 100 fold dilution with substrate measured for 2 hrs by fluorescence assay; outline: as §2

SMILES | IC50 (Caspase-1 [1]; read-out: pIC50 (converted)) | IC50 (Caspase-1 [2]) | chromatographic logD [3] | solubility at 24 h [6] | IC50 (Caspase-1 [7]) | other results
Cc1cnc(Nc2ccc(C(=O)Nc3cn(C)c(=O)n(C(C)C(=O)N[C@H]4CC(=O)OC4O)c3=O)cc2)cn1 (stereo not given in full) | 39.8 nM |  |  |  |  | 
C[C@@H](C(=O)N[C@H]1CC(=O)OC1O)N1C(=O)CCC(NC(=O)c2ccc3ccccc3c2)C1=O (stereo not given in full) | 1000 to 10000 nM | 1260 to 10000 nM |  |  |  | 
Cc1cc(Nc2ccc3ccccc3c2)ccc1C(=O)Nc1cn(C(C)C)c(=O)n(CC(=O)N[C@H]2CC(=O)OC2O)c1=O (stereo not given in full) |  |  | 3.5 | 72 µM (≈ 42.2 µg/mL) | 66 nM | remaining at 2191.5 h [4]: 85%; CL [5]: 3.9 uL/min/10^6 cells; solubility [8]: 51000 µM (≈ 29900 µg/mL)
Cc1cc(Nc2ccc3ccccc3c2)ccc1C(=O)Nc1cn(C(C)C)c(=O)n(C2(C(=O)N[C@H]3CC(=O)OC(O)C3)CC2)c1=O (stereo not given in full) |  |  | 3.4 | 63 µM (≈ 39.4 µg/mL) | 360 nM | CL [9]: 3.5 uL/min/mg protein; Activity [10]: Non-Toxic; remaining at 2016 h [11]: 88%
CC(C)n1cc(NC(=O)c2ccc(Nc3cnc4ccccc4n3)cc2)c(=O)n(C2(C(=O)N[C@H]3CC(=O)OC3O)CC2)c1=O (stereo not given in full) |  |  | 2.4 | 87 µM (≈ 52.2 µg/mL) | 27 nM | IC50 (Caspase-1 [1]; read-out: IC50): 4.7 nM; solubility [8]: 25000 µM (≈ 15000 µg/mL)
O=C1C[C@H](NC(=O)[C@@H]2C[C@@H]3CN2C(=O)[C@@H](NC(=O)c2ccc4ccccc4c2)CCCCO3)C(O)O1 (stereo not given in full) | 5010 nM | > 10000 nM |  |  |  | 
CC(C)[C@H](NC(=O)c1ccc2ccccc2c1)c1ccc(C(=O)N[C@H]2CC(=O)OC2O)cn1 (stereo not given in full) | 1260 nM | > 10000 nM |  |  |  | 
CC(C)n1cc(NC(=O)c2ccc(Nc3ccc4ccccc4c3)cc2)c(=O)n(CC(=O)N[C@H]2CC(=O)OC2O)c1=O (stereo not given in full) |  |  | 3.2 | 52 µM (≈ 29.7 µg/mL) | 140 nM | CL [9]: < 0.82 uL/min/mg protein; Activity [10]: Toxic; remaining at 2191.5 h [4]: 82%; IC50 (Caspase-1 [1]; read-out: IC50): 21 nM; solubility [8]: 36000 µM (≈ 20600 µg/mL)
CC(C)n1cc(NC(=O)c2ccc(Nc3cnc4ccccc4n3)cc2)c(=O)n(C(C)C(=O)N[C@H]2CC(=O)OC2O)c1=O (stereo not given in full) |  |  | 2.4 | 86 µM (≈ 50.5 µg/mL) | 50 nM | IC50 (Caspase-1 [1]; read-out: IC50): 5.6 nM; solubility [8]: 11000 µM (≈ 6460 µg/mL)
C[C@@H](C(=O)N[C@H]1CC(=O)OC1O)N1C(=O)CC(NC(=O)c2ccc3ccccc3c2)C1=O (stereo not given in full) | 1000 to 10000 nM | 1260 to 10000 nM |  |  |  | 
CC(C)N(NC(=O)c1ccc2ccccc2c1)C(=O)C1CCC[C@H]1C(=O)N[C@H]1CC(=O)OC1O (stereo not given in full) | 251 to 10000 nM | 1580 to 10000 nM |  |  |  | 
C[C@@H](C(=O)N[C@H]1CC(=O)OC1O)N1C(=O)NC(NC(=O)c2ccc3ccccc3c2)C1=O (stereo not given in full) | 1000 to 10000 nM | 1260 to 10000 nM |  |  |  | 
CC(C)N(NC(=O)c1cccc(Oc2ccccc2)c1)C(=O)[C@@H]1CCCC[C@H]1C(=O)N[C@H]1CC(=O)OC1O (stereo not given in full) |  |  |  |  |  | reversible inhibition call (jump dilution) (Caspase-1 (Homo sapiens) [12]): Active
C[C@@H](C(=O)N[C@H]1CC(=O)O[C@@H]1O)N1C(=O)CCC(NC(=O)c2ccc3ccccc3c2)C1=O (stereo not given in full) |  |  |  |  |  | pseudo-irreversible inhibition (qualitative call) (Caspase-1 (Homo sapiens) [13]): Active
